# How the values were obtained:
# [1] = system: Human immunodeficiency virus 1; experiment: Antiviral activity against HIV1 isolate 185 harboring reverse transcriptase T215Y mutant gene by phenosense assay relative to wild type; format: functional
# Outline: (§1)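 Recombinant-virus PhenoSense HIV assay run on a panel of 30 NRTI-resistant HIV-1 mutants and two wild-type viruses. Each virus is tested across increasing drug concentrations to give an inhibition curve and EC50. Fold change is the test recombinant EC50 divided by the EC50 of the drug-sensitive wild-type reference virus.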
# [2] = system: Human immunodeficiency virus 1; experiment: Antiviral activity against HIV1 isolate 070 harboring reverse transcriptase 65R/S68G mutant gene by phenosense assay relative to wild type; format: functional; outline: as §1
# [3] = system: Human immunodeficiency virus 1; experiment: Antiviral activity against HIV1 isolate 063 harboring reverse transcriptase M41L/D67N/K70R/M184V/L210W/T215Y/K219E mutant gene by phenosense assay; format: functional, organism-based; conditions: Human immunodeficiency virus 1, isolate 063; outline: as §1
# [4] = system: Human immunodeficiency virus 1; experiment: Antiviral activity against HIV1 isolate 061 harboring reverse transcriptase M41L/D67N/K70R/M184V/L210W/T215Y/K219E mutant gene by phenosense assay relative to wild type; format: functional; outline: as §1
# [5] = system: Human immunodeficiency virus 1; experiment: Antiviral activity against HIV1 isolate 194 harboring reverse transcriptase M41L/T215Y/M184V mutant gene by phenosense assay relative to wild type; format: functional; outline: as §1
# [6] = system: Human immunodeficiency virus 1; experiment: Antiviral activity against HIV1 isolate 204 harboring reverse transcriptase M41L/L210W/T215Y/M184V mutant gene by phenosense assay relative to wild type; format: functional
# Outline: (§2)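 PhenoSense HIV recombinant virus assay: patient-derived HIV-1 with major NRTI resistance mutations tested against increasing drug concentrations to give inhibition curves. EC50 is the concentration giving 50% inhibition. Fold change is the test recombinant EC50 divided by the EC50 of a drug-sensitive wild-type reference virus. Panel of 30 NRTI-resistant isolates plus two wild-type viruses.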
# [7] = system: Human immunodeficiency virus 1; experiment: Antiviral activity against HIV1 isolate 162 harboring reverse transcriptase A62V/V75I/F77L/Y115F/F116Y/Q151M/M184V mutant gene by phenosense assay; format: functional, organism-based; conditions: Human immunodeficiency virus 1, isolate 162; outline: as §1
# [8] = system: Human immunodeficiency virus 1; experiment: Antiviral activity against HIV1 isolate 201 harboring reverse transcriptase M41L/L210W/T215Y mutant gene by phenosense assay relative to wild type; format: functional; outline: as §2
# [9] = system: Human immunodeficiency virus 1; experiment: Antiviral activity against HIV1 isolate 069 harboring reverse transcriptase D67E/T69SSG/V75M/M184V/L210W/T215Y mutant gene by phenosense assay; format: functional, organism-based; conditions: Human immunodeficiency virus 1, isolate 069; outline: as §1
# [10] = system: Human immunodeficiency virus 1; experiment: Antiviral activity against HIV1 isolate 200 harboring reverse transcriptase M41L/L210W/T215Y mutant gene by phenosense assay relative to wild type; format: functional; outline: as §1
# [11] = system: Human immunodeficiency virus 1; experiment: Antiviral activity against HIV1 isolate 070 harboring reverse transcriptase 65R/S68G mutant gene by phenosense assay; format: functional, organism-based; conditions: Human immunodeficiency virus 1, isolate 070; outline: as §1
# [12] = system: Human immunodeficiency virus 1; experiment: Antiviral activity against HIV1 isolate 174 harboring reverse transcriptase M184V mutant gene obtained as site-directed mutant of NL4-3 by phenosense assay relative to wild type; format: functional; outline: as §1
# [13] = system: Human immunodeficiency virus 1; experiment: Antiviral activity against HIV1 isolate 201 harboring reverse transcriptase M41L/L210W/T215Y mutant gene by phenosense assay; format: functional, organism-based; conditions: Human immunodeficiency virus 1, isolate 201; outline: as §1
# [14] = system: Human immunodeficiency virus 1; experiment: Antiviral activity against HIV1 isolate 220 harboring reverse transcriptase K70E/M184V mutant gene by phenosense assay; format: functional, organism-based; conditions: Human immunodeficiency virus 1, isolate 220; outline: as §2
# [15] = system: Human immunodeficiency virus 1; experiment: Antiviral activity against HIV1 isolate 204 harboring reverse transcriptase M41L/L210W/T215Y/M184V mutant gene by phenosense assay; format: functional, organism-based; conditions: Human immunodeficiency virus 1, isolate 204; outline: as §2
# [16] = system: Human immunodeficiency virus 1; experiment: Antiviral activity against HIV1 isolate 067 harboring reverse transcriptase A62V/D67G/T69SVG/V75I/T215I mutant gene by phenosense assay; format: functional, organism-based; conditions: Human immunodeficiency virus 1, isolate 067; outline: as §1
# [17] = system: Human immunodeficiency virus 1; experiment: Antiviral activity against HIV1 isolate 188 harboring reverse transcriptase T215Y/M184V mutant gene by phenosense assay relative to wild type; format: functional; outline: as §1
# [18] = system: Human immunodeficiency virus 1; experiment: Antiviral activity against HIV1 isolate 200 harboring reverse transcriptase M41L/L210W/T215Y mutant gene by phenosense assay; format: functional, organism-based; conditions: Human immunodeficiency virus 1, isolate 200; outline: as §1
# [19] = system: Human immunodeficiency virus 1; experiment: Antiviral activity against HIV1 isolate 060 harboring reverse transcriptase M41L/D67N/K70R/L210W/T215Y/K219E mutant gene by phenosense assay relative to wild type; format: functional; outline: as §1
# [20] = system: Human immunodeficiency virus 1; experiment: Antiviral activity against HIV1 isolate 160 harboring reverse transcriptase S68G/V75(I/T)/F77L/Y115F/F116Y /Q151M mutant gene by phenosense assay relative to wild type; format: functional; outline: as §1
# [21] = system: Human immunodeficiency virus 1; experiment: Antiviral activity against HIV1 isolate 056 expressing wild type reverse transcriptase gene by phenosense assay; format: functional, organism-based; conditions: Human immunodeficiency virus 1, isolate 056
# Outline: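 In the PhenoSense recombinant virus assay, virus was tested against increasing drug concentrations. EC50 came from the inhibition curve and was compared with a drug-sensitive reference virus.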
# [22] = system: Human immunodeficiency virus 1; experiment: Antiviral activity against HIV1 isolate 063 harboring reverse transcriptase M41L/D67N/K70R/M184V/L210W/T215Y/K219E mutant gene by phenosense assay relative to wild type; format: functional; outline: as §1
# [23] = system: Human immunodeficiency virus 1; experiment: Antiviral activity against HIV1 isolate 212 harboring reverse transcriptase L210W/T215Y mutant gene by phenosense assay relative to wild type; format: functional; outline: as §2
# [24] = system: Human immunodeficiency virus 1; experiment: Antiviral activity against HIV1 isolate 069 harboring reverse transcriptase D67E/T69SSG/V75M/M184V/L210W/T215Y mutant gene by phenosense assay relative to wild type; format: functional; outline: as §1
# [25] = system: Human immunodeficiency virus 1; experiment: Antiviral activity against HIV1 isolate 217 harboring reverse transcriptase D67N/K70E/M184V mutant gene by phenosense assay relative to wild type; format: functional; outline: as §2
# [26] = system: Human immunodeficiency virus 1; experiment: Antiviral activity against HIV1 isolate 211 harboring reverse transcriptase D67N/K70R/T215F/K219E/M184V mutant gene by phenosense assay; format: functional, organism-based; conditions: Human immunodeficiency virus 1, isolate 211; outline: as §2
# [27] = system: Human immunodeficiency virus 1; experiment: Antiviral activity against HIV1 isolate 153 harboring reverse transcriptase L74V mutant gene by phenosense assay; format: functional, organism-based; conditions: Human immunodeficiency virus 1, isolate 153; outline: as §1
# [28] = system: Human immunodeficiency virus 1; experiment: Antiviral activity against HIV1 isolate 166 harboring reverse transcriptase L74V mutant gene obtained as site-directed mutant of NL4-3 by phenosense assay; format: functional, organism-based; conditions: Human immunodeficiency virus 1, isolate 166; outline: as §1
# [29] = system: Human immunodeficiency virus 1; experiment: Antiviral activity against HIV1 isolate 180 harboring reverse transcriptase K65R mutant gene obtained as site-directed mutant of NL4-3 by phenosense assay relative to wild type; format: functional; outline: as §1
# [30] = system: Human immunodeficiency virus 1; experiment: Antiviral activity against HIV1 isolate 157 harboring reverse transcriptase L74V/M184V mutant gene by phenosense assay; format: functional, organism-based; conditions: Human immunodeficiency virus 1, isolate 157; outline: as §1
# [31] = system: Human immunodeficiency virus 1; experiment: Antiviral activity against HIV1 isolate 166 harboring reverse transcriptase L74V mutant gene obtained as site-directed mutant of NL4-3 by phenosense assay relative to wild type; format: functional; outline: as §1
# [32] = system: Human immunodeficiency virus 1; experiment: Antiviral activity against HIV1 isolate 188 harboring reverse transcriptase T215Y/M184V mutant gene by phenosense assay; format: functional, organism-based; conditions: Human immunodeficiency virus 1, isolate 188; outline: as §1
# [33] = system: Human immunodeficiency virus 1; experiment: Antiviral activity against HIV1 isolate 153 harboring reverse transcriptase L74V mutant gene by phenosense assay relative to wild type; format: functional; outline: as §1
# [34] = system: Human immunodeficiency virus 1; experiment: Antiviral activity against HIV1 isolate 215 harboring reverse transcriptase D67N/K70E mutant gene by phenosense assay; format: functional, organism-based; conditions: Human immunodeficiency virus 1, isolate 215; outline: as §2
# [35] = system: Human immunodeficiency virus 1; experiment: Antiviral activity against HIV1 isolate 220 harboring reverse transcriptase K70E/M184V mutant gene by phenosense assay relative to wild type; format: functional; outline: as §2
SMILES,fold change (FC) [1],fold change (FC) [2],EC50 [3],fold change (FC) [4],fold change (FC) [5],fold change (FC) [6],EC50 [7],fold change (FC) [8],EC50 [9],fold change (FC) [10],EC50 [11],fold change (FC) [12],EC50 [13],EC50 [14],EC50 [15],EC50 [16],fold change (FC) [17],EC50 [18],fold change (FC) [19],fold change (FC) [20],other results
Cc1cn([C@H]2C=C[C@@H](CO)O2)c(=O)[nH]c1=O [STAVUDINE],1.4,1.3,1.4 µM,2.6,1.5,1.8,4.2 µM,1.8,6.8 µM,2.1,0.77 µM,0.68,1.1 µM,0.39 µM,1.1 µM,6.4 µM,1.1,1.2 µM,3.1,9.3,EC50 [21]: 0.51 µM; fold change (FC) [22]: 2.3; fold change (FC) [23]: 1.6; fold change (FC) [24]: 11; fold change (FC) [25]: 0.7; EC50 [26]: 0.79 µM; EC50 [27]: 0.6 µM; EC50 [28]: 0.63 µM; fold change (FC) [29]: 1.4; EC50 [30]: 0.42 µM; fold change (FC) [31]: 1.1; EC50 [32]: 0.65 µM; fold change (FC) [33]: 1; EC50 [34]: 0.56 µM; fold change (FC) [35]: 0.65
Nc1ccn([C@@H]2CS[C@H](CO)O2)c(=O)n1 [LAMIVUDINE],1.6,19,> 300 µM,>71,>80,>80,> 300 µM,1.6,> 300 µM,2.7,71 µM,>80,5.9 µM,> 300 µM,> 300 µM,46 µM,>80,10.3 µM,5.1,24,EC50 [21]: 3.2 µM; fold change (FC) [22]: >80; fold change (FC) [23]: 1.9; fold change (FC) [24]: >80; fold change (FC) [25]: >80; EC50 [26]: > 300 µM; EC50 [27]: 7 µM; EC50 [28]: 6.1 µM; fold change (FC) [29]: 12; EC50 [30]: > 300 µM; fold change (FC) [31]: 1.6; EC50 [32]: > 300 µM; fold change (FC) [33]: 1.9; EC50 [34]: 11 µM; fold change (FC) [35]: >80
Nc1nc(=O)n([C@@H]2CS[C@H](CO)O2)cc1F [EMTRICITABINE],2.3,17,> 100 µM,>63,>88,>88,> 100 µM,1.9,> 100 µM,3.7,19 µM,>88,2.2 µM,> 100 µM,> 100 µM,30 µM,>88,4.2 µM,6.9,30,EC50 [21]: 0.89 µM; fold change (FC) [22]: >88; fold change (FC) [23]: 2.3; fold change (FC) [24]: >88; fold change (FC) [25]: >88; EC50 [26]: > 100 µM; EC50 [27]: 2.1 µM; EC50 [28]: 1.7 µM; fold change (FC) [29]: 11; EC50 [30]: > 100 µM; fold change (FC) [31]: 1.5; EC50 [32]: > 100 µM; fold change (FC) [33]: 1.9; EC50 [34]: 3.4 µM; fold change (FC) [35]: >88
O=c1[nH]cnc2c1ncn2[C@H]1CC[C@@H](CO)O1 [DIDANOSINE],1.1,1.7,11 µM,2.1,1.8,1.6,58 µM,1.1,24 µM,1.4,9.2 µM,1.2,5.9 µM,9.9 µM,8.6 µM,22 µM,1.4,7.5 µM,1.5,12,EC50 [21]: 5.5 µM; fold change (FC) [22]: 2.1; fold change (FC) [23]: 1; fold change (FC) [24]: 4.4; fold change (FC) [25]: 1.3; EC50 [26]: 8.7 µM; EC50 [27]: 8.9 µM; EC50 [28]: 8.1 µM; fold change (FC) [29]: 2; EC50 [30]: 11 µM; fold change (FC) [31]: 1.5; EC50 [32]: 7.9 µM; fold change (FC) [33]: 1.6; EC50 [34]: 7.7 µM; fold change (FC) [35]: 1.8

# Source: ChEMBL document CHEMBL1629690, “Development of hexadecyloxypropyl tenofovir (CMX157) for treatment of infection caused by wild-type and nucleoside/nucleotide-resistant HIV” (Antimicrob Agents Chemother, 2010)
